Measured values from paper PMC3220786 (ACS Chemical Biology, 2011).
Where a SMILES comes first, the peptide text is derived from it. [ ]: non-standard residue; d: D form. The star is where a group is joined. NHCH2CH2OH = OCCN*; For = O=C*

Key:
[1] = system: P. falciparum ATQ-R lines (cytochrome b mutants); assay: SYBR Green proliferation assay, atovaquone-resistant; format: cell-based, Plasmodium falciparum; settings: for shift of IC50 across ATQ-R lines (control compounds) / loss of potency, residue 133 mutants (M133I, M133V): ATQ-R lines vs parental 3D7; for loss of potency, F267V mutant / loss of potency, residue 144 mutant / loss of potency, triple mutant (M133I/V140T/L181V): ATQ-R line vs parental 3D7
[2] = system: P. falciparum ScDHOD-D10attB; assay: SYBR Green proliferation assay, transgenic ScDHOD-D10attB line; format: cell-based, Plasmodium falciparum; settings: for shift in IC50, ScDHOD-D10attB vs parental line: transgenic parasites expressing yeast dihydroorotate dehydrogenase; for IC50: Plasmodium falciparum, read-out: IC50 values, ScDHOD-D10attB
Outline: (§1)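 Blood-stage P. falciparum D10attB parental line and ScDHOD-D10attB transgenic line (single integrated copy of yeast DHOD gene) were tested in the SYBR Green proliferation assay. IC50 values are means ± SD of three independent experiments, each in duplicate. The shift compares the transgenic IC50 with the parental IC50.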

[3] = system: Murine pro-B cell line Ba/F3; assay: Cytotoxicity, Ba/F3 cells; format: cell-based; settings: read-out: mammalian cell line CC50; Ba/F3; CellTiter Glo reagent
P. falciparum 3D7 strain = assay: SYBR Green parasite proliferation assay, 3D7; format: cell-based, Plasmodium falciparum; settings: CC50 Ba/F3 / IC50 P. falciparum 3D7
[4] = Cytotoxicity, Ba/F3 cells; format: cell-based, murine; settings: mouse
[5] = molecular target: T1, P. yoelii cytochrome c reductase (Plasmodium yoelii, UniProt Q7PDA7); assay: Ubiquinol-cytochrome c oxidoreductase; format: biochemical
T1 sequence (Q7PDA7 1-376): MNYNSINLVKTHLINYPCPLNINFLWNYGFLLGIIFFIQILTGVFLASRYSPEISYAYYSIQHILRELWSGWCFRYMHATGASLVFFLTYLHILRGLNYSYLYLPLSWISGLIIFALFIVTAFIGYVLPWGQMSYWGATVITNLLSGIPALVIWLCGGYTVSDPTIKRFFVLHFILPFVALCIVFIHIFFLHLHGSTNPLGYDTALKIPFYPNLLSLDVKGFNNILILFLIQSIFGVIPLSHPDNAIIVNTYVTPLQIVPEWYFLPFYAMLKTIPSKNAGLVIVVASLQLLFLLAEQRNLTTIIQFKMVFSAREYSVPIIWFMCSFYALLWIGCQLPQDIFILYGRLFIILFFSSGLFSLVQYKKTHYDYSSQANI
T1 sequence (V7P9V8 31-357 partner): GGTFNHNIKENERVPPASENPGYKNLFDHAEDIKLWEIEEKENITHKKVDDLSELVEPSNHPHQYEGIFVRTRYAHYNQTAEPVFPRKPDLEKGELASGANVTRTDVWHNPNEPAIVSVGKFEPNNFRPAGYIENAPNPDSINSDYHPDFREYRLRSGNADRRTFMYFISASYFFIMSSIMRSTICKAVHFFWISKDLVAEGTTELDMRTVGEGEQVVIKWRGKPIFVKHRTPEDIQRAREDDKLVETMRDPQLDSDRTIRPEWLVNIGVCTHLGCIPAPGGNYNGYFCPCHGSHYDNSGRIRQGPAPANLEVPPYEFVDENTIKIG
T1 sequence (Q7RJI2 1-394 partner): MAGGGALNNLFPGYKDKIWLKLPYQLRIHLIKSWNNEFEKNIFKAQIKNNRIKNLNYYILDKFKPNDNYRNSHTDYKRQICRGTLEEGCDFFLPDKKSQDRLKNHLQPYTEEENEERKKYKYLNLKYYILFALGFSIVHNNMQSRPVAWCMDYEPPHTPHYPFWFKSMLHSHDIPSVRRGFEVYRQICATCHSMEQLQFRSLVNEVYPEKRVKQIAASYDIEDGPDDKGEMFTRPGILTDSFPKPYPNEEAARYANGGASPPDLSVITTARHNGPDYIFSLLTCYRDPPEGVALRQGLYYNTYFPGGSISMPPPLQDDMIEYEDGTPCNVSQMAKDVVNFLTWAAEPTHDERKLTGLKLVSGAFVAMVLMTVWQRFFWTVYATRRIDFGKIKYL

[6] = system: P. yoelii sporozoites in HepG2-A16-CD81EGFP cells; format: cell-based, Plasmodium yoelii; settings: for IC50: Plasmodium yoelii, in Homo sapiens, read-out: IC50, liver stage
[7] = system: P. yoelii (17XNL strain) sporozoites; assay: Prophylaxis activity test in sporozoite-infected mice; format: in vivo, ICR female mouse
Outline: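 ICR female mice (7 weeks, 26–36 g) received 50,000 P. yoelii 17XNL sporozoites via the tail vein. Immediately afterwards they were given a single oral gavage dose of test compound at 50 mg kg–1 in corn oil (5 mice). Parasitemia was checked daily by Giemsa-stained tail-snip blood microscopy. Prepatent period = first day parasitemia was seen. Mice were euthanized above 20% parasitemia.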

[8] = chickens, iv; cited from earlier work
P. falciparum D10attB = assay: SYBR Green proliferation assay, parental D10attB line; format: cell-based; settings: Plasmodium falciparum, read-out: IC50 values, D10attB
Outline: as §1

P. falciparum DEC-R line = assay: SYBR Green proliferation assay, decoquinate-resistant; format: cell-based, Plasmodium falciparum; settings: loss of potency against decoquinate-resistant clone

COc1ccc(C[C@H]2NC[C@H](O)[C@H]2OC(C)=O)cc1 [Anisomycin]
shift of IC50 across ATQ-R lines (control compounds) [1]: nearly invariable | shift in IC50, ScDHOD-D10attB vs parental line [2]: no shift

COC[C@H]1C(=O)NCC(=O)N2NCCC[C@H]2C(=O)N(O)[C@H](C)C(=O)O[C@@H](C(C)C)[C@H](NC(=O)[C@](C)(O)[C@]2(O)CC[C@@H](CC(C)C)[C@H](C)O2)C(=O)N2NCCC[C@@H]2C(=O)N1O [Aurantimycin A]
CC50 [3]: 45 nM | therapeutic index CC50/IC50 (P. falciparum 3D7 strain): 0.5

COc1ccc2cc3[n+](cc2c1OC)CCc1cc2c(cc1-3)OCO2 [Berberine]
CC50 at 3 days ([4]; Ba/F3 cells): 320 nM | therapeutic index CC50/IC50 (P. falciparum 3D7 strain): 0.6

C[C@@H]1C[C@H](C)C[C@H](C)[C@@H](O)CC(=O)O[C@H]([C@@H]2CCC[C@H]2C(=O)O)C/C=C/C=C(/C#N)[C@H](O)[C@@H](C)C1 [Borrelidin]
CC50 at 3 days ([4]; Ba/F3 cells): 959 nM | therapeutic index CC50/IC50 (P. falciparum 3D7 strain): 11.6

CCOC(=O)c1cnc2cc(OCC3CC3)c(OCC3CC3)cc2c1O [Ciproquinate]
CC50 at 3 days ([4]; Ba/F3 cells): > 1250 nM | therapeutic index CC50/IC50 (P. falciparum 3D7 strain): >156

CCCCCCC[N+](CC)(CC)CCCCc1ccc(Cl)cc1 [Clofilium]
CC50 at 3 days ([4]; Ba/F3 cells): > 1250 nM | therapeutic index CC50/IC50 (P. falciparum 3D7 strain): >2.4

CCCCCCCCCCOc1cc2c(O)c(C(=O)OCC)cnc2cc1OCC [Decoquinate]
IC50 [5]: 97 nM | fold increase in liver stage activity over atovaquone [6]: 10 fold | IC50 [6]: 0.177 nM | prepatent period (day at which parasitemia was first observed) ([7]; single oral dose with 50,000 sporozoites i.v.): 8 days | loss of potency, F267V mutant [1]: 2 fold | loss of potency, residue 144 mutant [1]: no effect | loss of potency, triple mutant (M133I/V140T/L181V) [1]: 5 fold | loss of potency, residue 133 mutants (M133I, M133V) [1]: did not alter | CC50 at 3 days ([4]; Ba/F3 cells): > 12500 nM | therapeutic index CC50/IC50 (P. falciparum 3D7 strain): >2,500 | therapeutic index CC50/IC50 (P. falciparum 3D7 strain; listed as decoquinate): > 2,500 | t1/2 [8]: 9 to 22 h | IC50 (P. falciparum D10attB): 5.3 ± 1.24 nM | fold change in IC50, DEC-R clone vs parental 3D7 (P. falciparum DEC-R line): 90 fold | IC50 [2]: > 1000 nM

CCC(Cc1cnc2nc(N)nc(N)c2n1)c1ccc(C(=O)N[C@@H](CCC(=O)O)C(=O)O)cc1 (some centres unmarked) [Edatrexate]
CC50 at 3 days ([4]; Ba/F3 cells): 5 nM | therapeutic index CC50/IC50 (P. falciparum 3D7 strain): 0.1

CN(C)c1ccc(C(=C2C=CC(=[N+](C)C)C=C2)c2ccc(N(C)C)cc2)cc1 [Gentian violet]
CC50 at 3 days ([4]; Ba/F3 cells): > 1250 nM | therapeutic index CC50/IC50 (P. falciparum 3D7 strain): >4

CC(C)C[C@@H](NC(=O)[C@H](C)NC(=O)CNC(=O)[C@@H](NC=O)C(C)C)C(=O)N[C@@H](C)C(=O)N[C@@H](C(=O)N[C@H](C(=O)N[C@@H](C(=O)N[C@@H](Cc1c[nH]c2ccccc12)C(=O)N[C@H](CC(C)C)C(=O)N[C@@H](Cc1c[nH]c2ccccc12)C(=O)N[C@H](CC(C)C)C(=O)N[C@@H](Cc1c[nH]c2ccccc12)C(=O)N[C@H](CC(C)C)C(=O)N[C@@H](Cc1c[nH]c2ccccc12)C(=O)NCCO)C(C)C)C(C)C)C(C)C [Gramicidin A] (For-VGA[dL]A[dV]V[dV]W[dL]W[dL]W[dL]W-NHCH2CH2OH)
CC50 at 3 days ([4]; Ba/F3 cells (murine pro-B cell line)): 110 nM

O[Si](CCCN1CCCCC1)(c1ccccc1)C1CCCCC1 (centres unmarked) [HHSiD, Hexahydro-sila-difenidol]
CC50 [3]: > 1250 nM | therapeutic index CC50/IC50 (P. falciparum 3D7 strain): >16.4

Cl.Cl.O=C(Nc1ccc(C2=NCCCN2)cc1)c1ccc(C(=O)Nc2ccc(C3=NCCCN3)cc2)cc1 [NSC 57153]
CC50 [3]: 550 nM | therapeutic index CC50/IC50 (P. falciparum 3D7 strain): 1.1

CCCOC(=O)C[N+](C)(C)CCOCCCCCCCCCCOCC[N+](C)(C)CC(=O)OCCC [Prodeconium]
CC50 [3]: > 6250 nM | therapeutic index CC50/IC50 (P. falciparum 3D7 strain): >156

COc1ccc(C[C@H](N)C(=O)N[C@H]2[C@@H](O)[C@H](n3cnc4c(N(C)C)ncnc43)O[C@@H]2CO)cc1 [Puromycin]
CC50 at 3 days ([4]; Ba/F3 cells): > 1250 nM | therapeutic index CC50/IC50 (P. falciparum 3D7 strain): >14.2

CO\C=C(C(=O)OC)/C(C)=C\C=C\c1ccc(Cl)c(OC)c1 [Strobilurin B]
CC50 [3]: 3100 nM | therapeutic index CC50/IC50 (P. falciparum 3D7 strain): 13.5

CCCCCCCCNC(C)C(O)c1ccc(SC(C)C)cc1 (centres unmarked) [Suloctidil]
CC50 at 3 days ([4]; Ba/F3 cells): 970 nM | therapeutic index CC50/IC50 (P. falciparum 3D7 strain): 0.6

N=C(N)NCCCCCCCCCCNC(=N)N [Synthalin]
CC50 at 3 days ([4]; Ba/F3 cells): > 5400 nM | therapeutic index CC50/IC50 (P. falciparum 3D7 strain): >200

CCN(CC)CCOc1ccc2c(c1)C(=O)c1cc(OCCN(CC)CC)ccc1-2 [Tilorone]
CC50 at 3 days ([4]; Ba/F3 cells): > 12500 nM | therapeutic index CC50/IC50 (P. falciparum 3D7 strain): >12.5

CC(C)[C@@H]1NC(=O)[C@H](C)OC(=O)[C@@H](C(C)C)NC(=O)[C@@H](C(C)C)OC(=O)[C@H](C(C)C)NC(=O)[C@H](C)OC(=O)[C@@H](C(C)C)NC(=O)[C@@H](C(C)C)OC(=O)[C@H](C(C)C)NC(=O)[C@H](C)OC(=O)[C@@H](C(C)C)NC(=O)[C@@H](C(C)C)OC1=O [Valinomycin]
CC50 at 3 days ([4]; Ba/F3 cells): 91 nM | therapeutic index CC50/IC50 (P. falciparum 3D7 strain): 12.8

CC1=C[C@H]2O[C@@H]3C[C@H]4OC(=O)/C=C\C=C\C(=O)OCC/C(C)=C/C(=O)OC[C@@]2(CC1)[C@]4(C)[C@]31CO1 [Verrucarin J]
therapeutic index CC50/IC50 (P. falciparum 3D7 strain): 12.1

O=C1C(O)=C([C@H]2CC[C@H](c3ccc(Cl)cc3)CC2)C(=O)c2ccccc21 [atovaquone]
IC50 [5]: 7.6 nM | IC50 [6]: 1.7 nM | protection / survival of mice ([7]; single oral dose (decoquinate 50 mg kg-1, atovaquone 2.5 mg kg-1)): completely protected | loss of potency, F267V mutant [1]: 20 fold | loss of potency, residue 144 mutant [1]: ~200 fold | loss of potency, triple mutant (M133I/V140T/L181V) [1]: 2000 fold | loss of potency, residue 133 mutants (M133I, M133V) [1]: ~16 fold | IC50 (P. falciparum D10attB): 0.512 ± 0.164 nM | fold change in IC50, DEC-R clone vs parental 3D7 (P. falciparum DEC-R line): 4 fold | IC50 [2]: > 1000 nM | shift in IC50, ScDHOD-D10attB vs parental line [2]: > 1900 fold

OC(c1cc(C(F)(F)F)nc2c(C(F)(F)F)cccc12)C1CCCCN1 (centres unmarked) [mefloquine]
shift of IC50 across ATQ-R lines (control compounds) [1]: 2 fold | IC50 (P. falciparum D10attB): 7.88 ± 1.64 nM | IC50 [2]: 4.02 ± 1.4 nM | shift in IC50, ScDHOD-D10attB vs parental line [2]: slight increase in mefloquine sensitivity

Muconomycin B
CC50 [3]: 30 nM | therapeutic index CC50/IC50 (P. falciparum 3D7 strain): 12.5
